High-throughput results deposited in PubChem BioAssay by Johns Hopkins Ion Channel Center.
RGS4 act = potentiators or activators of RGS4; HEK293 M3R/inducible RGS4, carbachol calcium flux Fluo4; active compounds read low; B-score at 10 µM; 310,000 tested, 0.92% active;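 active = B-score of the integrated calcium signal more than 4 SD below the library mean, with starting fluorescence not abnormally high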;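 also: negative B-score means reduced calcium response which marks RGS4 activation or potentiation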
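Material: Inducible-RGS4 HEK293 cells carrying M3 receptor; also added: carbachol at ECmax as muscarinic agonist stimulus; incubation: compound preincubation 20 min at room temperature before agonist; signal: Fluo4-AM (2 µM) calcium-flux fluorescence, kinetic read; measure: integrated calcium ratio converted to B score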
MrgX1 ag = agonists of human MrgX1 receptor. Q96LB2. MrgX1-HEK293 cells, Fluo-4 calcium fluorescence, agonist mode; active compounds read high. B-score at 10 µM. 310,000 tested, 0.44% active. AID 588627;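 active = calcium response B-score plate-corrected fluorescence ratio at least 3 library SD, with starting fluorescence B-score inside 5 SD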
Target sequence (Q96LB2 whole entry, looked up): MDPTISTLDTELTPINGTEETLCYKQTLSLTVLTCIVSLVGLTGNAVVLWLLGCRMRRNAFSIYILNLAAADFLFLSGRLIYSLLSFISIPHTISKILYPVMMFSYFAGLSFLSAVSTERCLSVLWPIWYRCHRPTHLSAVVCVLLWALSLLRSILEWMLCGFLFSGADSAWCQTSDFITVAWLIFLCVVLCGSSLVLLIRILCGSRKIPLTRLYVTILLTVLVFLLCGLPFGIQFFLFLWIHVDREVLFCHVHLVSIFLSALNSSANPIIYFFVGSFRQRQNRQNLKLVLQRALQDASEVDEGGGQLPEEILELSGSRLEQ
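Material: MrgX1-expressing HEK293 cells / Dosing: compound as first of three additions / Incubation: overnight seeding, then 1 h dark dye loading / Signal: Fluo-4 NW calcium fluorescence / Evaluation: B-scored fluorescence response ratio / Benchmarks: positive and negative control wells on each plate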
MrgX1 allo act = human MrgX1 positive allosteric modulation, primary screen; Q96LB2; MrgX1-HEK293, Fluo-4 calcium flux, FDSS; active compounds read high; B-score at 10 µM; 310,000 tested, 0.63% active; AID 588675;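 active = plate-corrected calcium response at least 3 library SD above typical, normal starting fluorescence, not activating the receptor alone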;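 also: compound read alongside a low EC10 to EC30 dose of BAM8-22 agonist; peak minus trough fluorescence over baseline measured at the second addition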
RGS4 inh = human RGS4 inhibition. HEK293 M3R/RGS4 inducible, Fluo-4 calcium flux; active compounds read high; triggered by carbachol at its EC20. B-score at 10 µM. 310,000 tested, 0.45% active;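 active = B-score, a plate-corrected calcium signal, over three deviations above library mean, with baseline fluorescence within five deviations of library mean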;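 also: RGS4 expression induced by doxycycline in cells with stable M3 receptor; B-score is computed from the integrated fluorescence ratio over baseline after carbachol; higher B-score means a larger calcium signal and so more RGS4 inhibition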
Target sequence (P49798 whole entry, looked up): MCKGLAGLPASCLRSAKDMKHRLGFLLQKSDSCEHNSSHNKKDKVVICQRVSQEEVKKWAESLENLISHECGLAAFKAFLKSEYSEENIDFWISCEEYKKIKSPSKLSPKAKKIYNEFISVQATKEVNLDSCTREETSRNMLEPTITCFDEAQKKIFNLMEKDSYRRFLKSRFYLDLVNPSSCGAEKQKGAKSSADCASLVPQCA
MrgX1 antag = antagonists of human MrgX1 receptor | MRGX1-HEK293 calcium flux, Fluo-4, BAM8-22 antagonism; active compounds read low | B-score at 10 µM | 310,000 tested, 1.3% active;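 active = calcium-response B-score plate-corrected more than 3 library SD below zero, starting fluorescence within 5 deviations, no agonist response on first addition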;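 also: peak minus trough fluorescence over baseline after final BAM8-22 challenge near maximal dose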
Each line names hits and unclear results; the compound was inactive in the other large screens. Only some compounds are listed: those with a hit (about 3.5% of all), similar ones and a draw of the others.

CCCc1nc2sc3c(=O)n(N)cnc3c2c2c1CCCC2	none
Cc1ccc(-n2c(SCC(=O)N/N=C/c3c(C)nn(-c4ccccc4)c3C)nc3ccccc3c2=O)cc1	MrgX1 antag -6.4
O=C(c1cccc(C(=O)N2CCN(c3ncccn3)CC2)c1)N1CCN(c2ncccn2)CC1	none
CC(C)CNC(=O)COc1cccc(C(=O)NCc2ccccc2)c1	none
COc1ccc(Cn2c(=O)n(Cc3ccco3)c(=N)c3c4c(sc32)COC(C)(C)C4)cc1	none (no result: RGS4 act, RGS4 inh)
O=C(OCc1cccc([N+](=O)[O-])c1)c1ccc2ccccc2n1	MrgX1 allo act 12
CCOC(=O)N1CCN(C(=O)CSCC(=O)Nc2nc(-c3ccc(-c4ccccc4)cc3)cs2)CC1	MrgX1 antag -6.4
O=C(NC1CCCC1)c1sc(=S)n2c1[nH]c(=O)c1ccccc12	MrgX1 ag 60
COc1ccc(/C=C/C(=O)c2ccc(Cl)cc2)c(OC)c1	MrgX1 antag -4.9
CC(C)CCn1c(N2CCCC2)nc2c1c(=O)n(C)c(=O)n2C	none
COc1cc(C2NC(=O)NC3=C2C(=O)OC3)cc(OC)c1OC (centres undefined)	none
Cc1c(NC(=O)N(C)c2ccccc2)c(=O)n(-c2ccccc2)n1C	none
Fc1ccc2[nH]c3c(N4CCN(C5CCCCC5)CC4)ncnc3c2c1	RGS4 act -7.6
CCN(CC)C(=O)Oc1ccc2oc(=O)cc(-c3cc4cccc(OC)c4o3)c2c1	RGS4 act -7.2
CCOc1ccc(C2C(C#N)=C(N)N3C(=C2C#N)Sc2ccccc23)cc1 (centres undefined)	MrgX1 antag -4.8
CCOCCCN(C)C1CCN(S(=O)(=O)c2csc(C(N)=O)c2)CC1	none
O=C(Nn1cnc2ccccc2c1=O)C1CCCCC1	MrgX1 antag -7.5
Clc1ccc(-c2csc(N/N=C/c3cccnc3)n2)c(Cl)c1	none
NC(=S)Nc1cccc(Cl)c1	none
Cc1cccc(NC(=O)NC(C)C(c2ccccc2)N2CCN(C)CC2)c1 (centres undefined)	none
CCn1c(C)cc(/C=C2/SC(=S)NC2=O)c1C	none
CC(=O)c1ccc(NC(=S)NCCCN2CCOCC2)cc1	none
COc1ccc(-c2c[n+](CC(=O)OC3CC(C)CCC3C(C)C)c3n2CCC3)cc1 (centres undefined)	RGS4 act -7, MrgX1 antag -4.9
COc1ccc(C(=O)Nc2cc(C)nn2-c2ccc(C)cc2)cc1	none
COc1cc(/C=C2/C(=N)N3C=CSC3=NC2=O)ccc1OCCOc1ccc(NC(C)=O)cc1	MrgX1 allo act 14
COC(=O)c1ccc(NC(=O)CSC2=NC(=O)C(c3ccccc3)C(=O)N2)cc1 (centres undefined)	none
CCNC(=O)/C(C#N)=C/c1c(N2CCN(c3cccc(Cl)c3)CC2)nc2c(C)cccn2c1=O	RGS4 act -11
COc1ccc(NC(=O)c2cccc(S(=O)(=O)N3CCCCCC3)c2)cc1	none
Cc1csc(N(C(=O)Cc2ccccc2F)c2ccccc2)n1	none
Cc1nc(CN(C)C(=O)c2ccccc2OC2CCN(S(C)(=O)=O)CC2)cs1	none
Cc1ccc(C)c(NC(=O)C(Sc2nc3ccccc3c(=O)n2CC(C)C)c2ccccc2)c1 (centres undefined)	RGS4 act -7.3
COc1cc(CCC(=O)Nc2nnc(-c3cccnc3)s2)cc(OC)c1OC	none
CCOC(=O)c1sc(=S)n(-c2ccccc2Cl)c1C	RGS4 act -9.3
COc1ccc(Nc2nc(-c3ccccc3F)nc3ccccc23)cc1OC	RGS4 act -7.2
CCC(=O)c1ccc(OCC(O)CN(CCc2ccccc2)Cc2ccccc2)cc1 (centres undefined)	RGS4 act -8.3
O=C(N/N=C/c1cc([N+](=O)[O-])ccc1O)c1cc(-c2ccccc2)nc2ccccc12	MrgX1 antag -6
CCCCn1c(N)c(N(CC(C)C)C(=O)C2CC(=O)N(c3ccc(CC)cc3)C2)c(=O)[nH]c1=O (centres undefined)	none
CCN(c1ccccc1)S(=O)(=O)c1ccc(C(=O)N(CCN(C)C)c2nc3c(F)cc(F)cc3s2)cc1	RGS4 inh 14
CC1=N/C(=C/c2ccc([N+](=O)[O-])cc2)C(=O)N1c1ccc(Cl)cc1Cl	MrgX1 allo act 15.1
CC(=O)c1cccc(CN2CCC(n3nccc3NC(=O)c3ccc4c(c3)OCO4)CC2)c1	none
COCCCN1C(=O)c2[nH]nc(-c3ccccc3O)c2C1c1cccc(Cl)c1 (centres undefined)	none
CN1CCN(/N=C/c2ccc(-c3ccc([N+](=O)[O-])cc3Cl)o2)CC1	MrgX1 antag -4.6
CC(C)CC(O)(c1ccccc1)C(CN1CCOCC1)c1ccccc1 (centres undefined)	none
CC1CCCN(c2nc(-c3cccnc3)nc3scc(-c4ccccc4)c23)C1 (centres undefined)	RGS4 act -7.3
COc1ccc(/C=C2/SC(=S)N(NS(=O)(=O)c3ccccc3)C2=O)cc1	MrgX1 ag 31
O=[N+]([O-])c1cc(S(=O)(=O)N2CCCCCC2)ccc1F	MrgX1 allo act 6.63 (no result: RGS4 act, RGS4 inh)
O=Cc1ccnc(-c2ccc(OC(=O)c3ccco3)cc2)n1	MrgX1 ag 76
CCOc1ccc(C(=O)C(CCC(CN(C)C)C(=O)c2ccc(OCC)cc2)CN(C)C)cc1 (centres undefined)	RGS4 act -8 (no result: MrgX1 ag, MrgX1 allo act, MrgX1 antag)
N#Cc1ccc(C(=O)NCC2CCCCC2)cc1	none
Cc1cc(NC(C)c2ccccc2)n2ncc(-c3ccccc3)c2n1 (centres undefined)	RGS4 act -7
Cc1c(NC(=S)NC(=O)c2ccccc2)c(=O)n(-c2ccccc2)n1C	none
N#Cc1c(N)nc2c(c1-c1ccccc1)CCCC2	none
COc1ccc(S(=O)(=O)/N=C2/NC(=O)/C(=C/c3ccco3)S2)cc1	MrgX1 allo act 7.5
COc1ccc(OC)c(S(=O)(=O)NCCc2csc(-c3cccnc3)n2)c1	none
CC(OC(=O)CNC(=O)c1ccc2ccccc2c1)C(=O)NC1CCCCC1C (centres undefined)	none
CN(Cc1nccn1C)C(=O)CC1C(=O)NCCN1Cc1cccc(Oc2ccccc2)c1 (centres undefined)	MrgX1 antag -5.2
CCOC(=O)c1[nH]c2ccc(Br)cc2c1NC(=O)CCN1CCCC(C)C1 (centres undefined)	RGS4 act -8.6
COc1cccc(NC(=O)Nc2ccc3c(c2)CCC3)c1	none
CCCc1cc(C(=O)Nc2ccc(C(=O)c3ccc(F)cc3)cc2)n(C)n1	MrgX1 antag -6.9
COc1ccc(N2CC(C(=O)N(C)CC(=O)Nc3ccc(Cl)c(C(F)(F)F)c3)CC2=O)c(OC)c1 (centres undefined)	none
C[n+]1ccc(/C=C/c2c[nH]c3ccc(F)cc23)cc1	RGS4 act -7.8
Cc1ccc(CN2CCNC(=O)C2CC(=O)N(C)C2CCCCC2)cc1 (centres undefined)	none
